# Screens: PubChem BioAssay, several laboratories
# A3G deaminase: APOBEC3G DNA deaminase inhibitors, primary screen, biochemical, fluorescence, single-stranded DNA substrate, uHTS; recombinant A3G, ssDNA deamination FAM/TAMRA fluorescence; DNA dC->dU-editing enzyme APOBEC-3G (Homo sapiens), Q9HC16; inhibition, % at 20 µM; AID 493012, 2011; hit rate 0.28% among 330,000;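 active = inhibition of at least 40% at 20 µM, with no more than 30% in the related APOBEC3A deaminase screen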;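 also: plate controls were DMSO wells with A3G for no effect and wells lacking A3G enzyme for full effect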
# SUMO HTRF inh: inhibitors of in vitro SUMOylation cascade, primary screen, biochemical, HTRF, uHTS; SUMO-conjugating enzyme UBC9 (Homo sapiens), P63279; HTRF SUMOylation assay, SAE1/SAE2 + UBC9; inhibition, % at 35 µM; hit rate 0.36% among 290,000; AID 2006, 2009; in the data active = inhibition above about 50%, passing the limit was not always enough
# HKDC1 inh: HKDC1 hexokinase inhibitors, primary screen, biochemical, fluorescence, uHTS. Q2TB90. recombinant HKDC1, G6PDH/diaphorase resazurin coupled fluorescence. inhibition, % at 20 µM. hit rate 0.16% among 340,000;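 active = inhibition above about 35% when tested at 20 µM, limit read from the data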;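 also: plate controls were DMSO wells with enzyme for no effect and DMSO wells lacking enzyme for full effect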
# Target sequence (Q2TB90 whole entry, looked up): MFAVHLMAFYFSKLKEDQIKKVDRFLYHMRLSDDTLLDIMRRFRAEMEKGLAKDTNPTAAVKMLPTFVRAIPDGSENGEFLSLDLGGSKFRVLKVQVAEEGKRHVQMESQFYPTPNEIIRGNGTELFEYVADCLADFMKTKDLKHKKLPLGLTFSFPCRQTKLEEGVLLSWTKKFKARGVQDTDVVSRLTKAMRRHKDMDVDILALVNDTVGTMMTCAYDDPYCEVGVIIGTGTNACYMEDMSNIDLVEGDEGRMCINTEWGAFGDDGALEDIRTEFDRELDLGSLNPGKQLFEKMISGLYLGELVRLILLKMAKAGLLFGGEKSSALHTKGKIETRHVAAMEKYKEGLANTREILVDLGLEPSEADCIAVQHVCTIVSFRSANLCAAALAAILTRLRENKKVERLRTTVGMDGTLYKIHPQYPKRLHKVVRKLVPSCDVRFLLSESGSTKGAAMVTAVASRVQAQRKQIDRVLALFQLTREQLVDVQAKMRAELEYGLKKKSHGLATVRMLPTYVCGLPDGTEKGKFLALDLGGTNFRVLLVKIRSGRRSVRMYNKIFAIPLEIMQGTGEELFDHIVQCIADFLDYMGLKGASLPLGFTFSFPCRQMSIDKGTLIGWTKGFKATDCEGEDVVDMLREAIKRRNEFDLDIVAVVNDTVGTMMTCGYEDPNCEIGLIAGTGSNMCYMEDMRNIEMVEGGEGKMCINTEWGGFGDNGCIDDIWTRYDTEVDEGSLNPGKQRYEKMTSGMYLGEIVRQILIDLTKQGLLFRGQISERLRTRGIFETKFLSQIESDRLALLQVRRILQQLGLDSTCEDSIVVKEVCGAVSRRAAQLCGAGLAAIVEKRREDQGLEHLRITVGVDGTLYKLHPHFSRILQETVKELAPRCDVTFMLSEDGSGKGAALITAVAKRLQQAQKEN
#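 Assay system: in-house recombinant HK5 (HKDC1) enzyme. Input: HKDC1 at 5 µg/mL. Medium: Tris pH 8.0 buffer with MgCl2, Tween-20, BSA, BME. Dosing: single 20 µM dose. Schedule: 90 min reaction incubation at room temperature, dark. Signal: resazurin-to-resorufin fluorescence via G6PDH and diaphorase coupling, 525/613 nm. Controls: DMSO-enzyme wells negative, buffer-substituted wells positive.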
# PfGluPho inh: PfG6PD enzyme inhibitors, primary screen, biochemical, fluorescence intensity, uHTS; glucose-6-phosphate dehydrogenase-6-phosphogluconolactonase (Plasmodium falciparum 3D7); PfGluPho enzyme, NADPH resazurin-diaphorase fluorescence; inhibition, % at 20 µM; hit rate 0.78% among 350,000; AID 504690, 2011;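 active = inhibition reaching at least a set limit at 20 µM in the primary screen, cut at about 59% in these data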;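 also: 0% = DMSO wells with substrate and 100% = DMSO wells lacking glucose-6-phosphate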
# APOBEC3A inh: APOBEC3A ssDNA deaminase inhibitors, primary screen, selectivity assay for APOBEC3G inhibitor project, biochemical, FAM/TAMRA oligo cleavage fluorescence; DNA dC->dU-editing enzyme APOBEC-3A (Homo sapiens), P31941; AID 493011, 2011; recombinant A3A, FAM/TAMRA ssDNA deamination fluorescence; hit rate 0.41% among 330,000; inhibition, % at 20 µM;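 active = at least 40% inhibition at 20 µM here, with at most 30% in a related deaminase screen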;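 also: plate controls were A3A with DMSO for no effect and wells lacking A3A enzyme for full effect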
# PfM18AAP inh-1: PfM18AAP inhibitors, malaria aminopeptidase, primary screen, biochemical, QFRET, recombinant enzyme; M18 aspartyl aminopeptidase (Plasmodium falciparum 3D7); H-Glu-NHMec fluorogenic cleavage; inhibition, % at 7.35 µM; hit rate 1.2% among 290,000;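 active = inhibition above the campaign mean inhibition over all tested compounds plus 3 SD, cut at about 28% in these data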;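 also: 0% = plate median of test compound wells and 100% = 2 mM ZnCl2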
# PfM18AAP inh-2: PfM18AAP inhibitors, malaria aminopeptidase, confirmation, biochemical, QFRET, recombinant enzyme, triplicate. inhibition, % at 7.35 µM. shares compounds with PfM18AAP inh-1. H-Glu-NHMec fluorogenic cleavage. hit rate 28% among 2,400;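 active = mean inhibition over replicate wells above the hit cutoff set for the earlier primary screen, cut at about 29% in these data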;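 also: 0% = median of test compound wells and 100% = 2 mM ZnCl2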
# CTSL1 confirm: cathepsin L1 inhibitors, retest, confirmation, counter-screen for PFM18AAP inhibitor project, biochemical, QFRET, triplicate; shares compounds with PfM18AAP inh-1; purified cathepsin L1, Z-Leu-Arg-MCA fluorescence; inhibition, % at 5.96 µM; 2,400 tested, under 10 active;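 active = average inhibition across replicates above the hit cutoff set in the earlier primary screen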;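 also: 0% = median of test compound wells and 100% = Z-Phe-Ala-diazomethylketone 1 µM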
# * hit, by the source's call; nt = not tested or not shown; ! = not confirmed by another sample. An excerpt weighted towards active compounds, which were near 2.4% of everything screened.
SMILES,A3G deaminase,SUMO HTRF inh,HKDC1 inh,PfGluPho inh,APOBEC3A inh,PfM18AAP inh-1,PfM18AAP inh-2,CTSL1 confirm
COc1ccc(NC(=O)Nc2ccc3nonc3c2)cc1,-4.9,0.4,-2.0,51.4,-2.3,3.5,nt,nt
CC(=O)c1c(C)[nH]c(C(=O)NCCc2ccc(Cl)cc2)c1C,-4.0,2.9,-12.7,8.9,-0.5,60.6*,-47.4,-1.2
O=C(O)C1CCN(C(=O)CCN2C(=O)S/C(=C\c3ccccc3)C2=O)CC1,-7.7,7.7,2.8,-12.2,-4.0,37.0*,-44.9,7.8
CN(C(=O)COC(=O)CSc1ccc([N+](=O)[O-])cc1)C1CCS(=O)(=O)C1 (stereo not given),-10.7,nt,4.7,31.9,0.0,nt,nt,nt
Cc1cccc(NC(=O)NNC(=O)c2cc3occc3[nH]2)c1C,-5.6,11.4,-4.9,17.1,-1.3,46.1*,22.6,-6.5
CCNC(=S)NNC(=O)CSc1nc2ccccc2n1C,-4.7,15.4,3.8,-5.0,-3.7,31.7*,2.2,-1.0
COc1ccc2c(c1)c1c(c(=O)n(-c3ccc(C)cc3)c(=O)n1CC(=O)NCC1CCCO1)n2C (stereo not given),nt,nt,nt,11.1,nt,nt,nt,nt
CCCn1c(N/N=C(C)\C=C\c2ccccc2)nc2c1c(=O)[nH]c(=O)n2C,-5.6,6.1,nt,nt,0.4,44.5*,-19.6,3.2
NC(=O)c1c(NC(=S)Nc2ccc(F)cc2)sc2c1CCCC2,-5.7,-6.5,-6.3,17.4,-5.4,35.0*,2.5,5.5
CSc1ccc(-c2nnn(Cc3ccc(C)cc3)n2)cc1,-2.6,-15.0,-3.6,-11.7,-4.5,6.6,nt,nt
O=C1C(Cl)=C(N2CCCCCC2)C(=O)N1c1ccc(Cl)cc1,-2.0,-7.8,-0.7,-10.0,-2.3,8.0,nt,nt
O=C(CNC(=O)c1ccccc1)Sc1ccccc1,nt,nt,-1.4,1.6,nt,nt,nt,nt
O=C(O)c1cccc(Sc2ccc(Br)cc2C(=O)O)c1,-8.2,nt,-4.5,2.8,-3.3,nt,nt,nt
Cc1cc(NC(=O)CSc2nnc(Cc3ccccc3)o2)no1,-8.0,-1.0,-7.7,-9.5,-3.5,40.3*,-35.4,2.2
CN(C)c1ccc(/C=N\NC(=O)CC#N)cc1,-4.6,-0.7,-14.6,10.8,-2.5,50.4*,-34.4,3.4
CC(=O)Oc1ccccc1/C=C/c1nc2ccccc2c(=O)o1,-1.7,10.6,5.9,15.1,1.4,-7.2,nt,nt
CC(=O)Oc1ccc(/C=c2\sc3ncnn3c2=O)cc1,-4.7,-1.3,4.7,-14.2,-3.0,34.7*,-11.4,-7.0
Cc1ccnc(NC(=S)N2CCN(c3cccc(C(F)(F)F)c3)CC2)c1,3.0,20.8,-2.3,52.8,-1.8,39.0*,-20.0,7.4
C/C(=N\Nc1ccc2nncn2n1)c1ccco1,-6.2,25.3,0.3,2.6,0.4,44.7*,19.0,1.2
Oc1ccc(/C=N/n2cnn(Cc3ccccc3Cl)c2=S)c(O)c1,3.3,3.0,10.8,35.2,-2.5,38.6*,-12.1,0.9
Cc1ccc(NC2=CC(=O)C(=O)c3ccccc32)cc1,-9.8,94.0,26.8,15.2,-1.1,-0.8,nt,nt
Cc1cc(C)c(C)c(S(=O)(=O)N2CCC(C(=O)Nc3ccncc3)CC2)c1C,-5.9,0.6,-3.6,-26.8,-3.7,6.2,nt,nt
COc1ccc(-c2csc(NC(=O)CSc3ncn[nH]3)n2)cc1OC,-3.2,1.3,-0.2,7.1,-1.3,66.2*,48.7*,0.1
O=C(Nc1cnccn1)c1csc2ccccc12,-2.9,6.0,-3.6,28.4,-0.3,-4.5,nt,nt
Cc1ccc(O)c(Nc2c3ccccc3nc3ccccc23)c1,-5.1,22.2,6.4,2.9,2.4,42.7*,-48.4,4.7
SMILES,A3G deaminase,SUMO HTRF inh,HKDC1 inh,PfGluPho inh,APOBEC3A inh,PfM18AAP inh-1,PfM18AAP inh-2,CTSL1 confirm
CC(=O)N1CCN(S(=O)(=O)c2ccc(C)cc2)C1c1ccc(N(C)C)cc1 (stereo not given),-5.4,16.8,-1.8,-0.4,-5.0,36.0*,-26.7,-0.6
Nc1ccc(C(=O)O)c(O)c1,-4.0,7.4,7.2,27.9,-2.8,32.5*!,-22.7,-1.2
CC(C)CC(OC(=O)c1ccco1)C(=O)NC1CCCCC1 (stereo not given),-1.9,22.0,-5.1,3.1,-1.7,-10.2,nt,nt
CC1(C(=O)NCCCNc2ncc(C(F)(F)F)cc2Cl)C=CC2(CCCCC2)N1C(=O)c1ccccc1 (stereo not given),-0.3,nt,nt,nt,1.5,nt,nt,nt
Cc1snc2sc(C(=O)c3ccc(F)cc3)c(N)c12,-2.4,-16.3,-6.0,-1.6,2.4,41.1*,-38.0,5.3
Cc1ccc(S(=O)(=O)N2CCN(C(=O)C(F)(F)F)C2c2ccc(N(C)C)cc2)cc1 (stereo not given),-5.2,3.0,-1.9,-12.1,-1.1,-2.3,nt,nt
Cc1ccc(S(=O)(=O)N2CCCCC2)cc1C(=O)NC1CCCCC1,-1.5,22.0,0.1,3.0,1.8,-10.6,nt,nt
Oc1ccc(-c2csc(Nc3ncccn3)n2)cc1O,nt,8.1,0.6,18.7,nt,64.7*,53.3*,0.3
CC1(OC(=O)C2CCCC2)C(=O)C=C2C=C(c3ccsc3)OC=C2C1=O (stereo not given),-0.6,9.1,18.0,29.7,1.5,nt,nt,nt
CCOC(=O)NC1(Nc2cccc(Cl)c2)Oc2ccccc2O1,nt,2.4,5.2,4.3,nt,51.8*,63.5*,1.2
O=C(NC(=S)NNC(=O)c1cccs1)c1ccccc1,15.1,15.2,-3.8,13.7,-4.1,10.5,nt,nt
Cc1ccc(S(=O)(=O)NNC(=O)Nc2ccc(Cl)cc2)cc1,-1.1,0.0,0.3,-20.6,2.0,2.4,nt,nt
Cc1ccccc1Cn1nc(C)c(NC(=O)/C=C/c2cnn(C)c2C)c1C,-10.4,-10.3,-9.3,2.3,-4.5,3.8,nt,nt
CCOC(=O)c1c(NC(=O)CSc2nc3ccccc3o2)sc(C)c1C,-3.6,-44.3,-1.5,19.8,-1.0,1.2,nt,nt
N=c1c(C(=O)NCCN2CCOCC2)cc2c(=O)n3ccccc3nc2n1Cc1ccc(F)cc1,-3.4,7.0,-2.6,16.6,-0.6,3.0,nt,nt
CCCC(C(=O)NCC1CCCO1)N(Cc1ccccc1)C(=O)CNS(=O)(=O)c1ccccc1 (stereo not given),-12.1,10.6,-0.5,-7.1,-0.4,3.7,nt,nt
C(=N\Nc1ccc2nncn2n1)/c1ccccn1,-2.3,2.8,-1.8,-12.8,-0.6,41.0*,-5.0,-4.8
COc1ccc(Cc2nnc(N/N=C/c3ccc(O)cc3O)[nH]c2=O)cc1OC,-4.9,-84.5,-28.1,-22.8,-2.8,39.1*,45.6*,1.1
